The source of these data is PubChem BioAssay AID624165 (Southern Research Specialized Biocontainment Screening …, 2012).

Structures are written as SMILES. Calls of active or inactive are those of the source.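 Rule for the calls: active = inhibition of 30% or more at any tested concentration; inactive = the rest.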

This assay relates to Plasmodium falciparum M18 aspartyl aminopeptidase (PfM18AAP). In words: inhibition of P. falciparum M18 aspartyl aminopeptidase – biochemical, QFRET, H-Glu-NHMec substrate, set 3, selectivity assay for PFM1AAP inhibitor project, dose response (AID 624165). The settings on record: Recombinant PfM18AAP, H-Glu-NHMec fluorogenic cleavage; series mostly up to 100 µM; inhibition: at the top concentration. Put shortly: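 System: Purified recombinant PfM18AAP, M18 aspartyl aminopeptidase of Plasmodium falciparum | Input: Enzyme 5 µg/mL | Medium: pH 7.5 Tris, 2 mM CoCl2 | Incubation: Reaction 90 min, room temperature | Measured by: Fluorescence, excitation 370 nm, emission 460 nm | Control set: no-enzyme background wells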
Usually inhibition stands for the drop in the measured response relative to a control, in per cent. For `O=C(NCc1cccc(F)c1)C1CCN(S(=O)(=O)c2sccc2Br)CC1`, the “inhibition” value was 4.41% (inactive).

For the compound `O=C(NCc1ccccc1F)C1CCN(S(=O)(=O)c2ccc(Br)s2)CC1`, the “inhibition” value is 5.87% (inactive).

Consider `O=C(NCc1ccc2c(c1)OCO2)C1CCN(S(=O)(=O)c2ccc(Br)cc2)CC1`, for which the “inhibition” value was 3.21% (inactive).

As to `O=C(Nc1ccc2c(c1)OCO2)C1CCN(S(=O)(=O)c2ccc(Br)s2)CC1`, the “inhibition” value is 1.63% (inactive).

As to `O=C(Nc1ccc2c(c1)OCO2)C1CCN(S(=O)(=O)c2ccc(Cl)s2)CC1`, the “inhibition” value is 2.63% (inactive).

For `O=C(NCCc1ccc2c(c1)OCO2)C1CCN(S(=O)(=O)c2cc(Br)c(Br)s2)CC1`, the “inhibition” value was 6.44% (inactive).

Take `O=C(NCc1ccc2c(c1)OCO2)C1CCN(S(=O)(=O)c2cc(Br)c(Br)s2)CC1`: the “inhibition” value is 4.8% (inactive).

As to `O=C(Nc1ccc2c(c1)OCO2)C1CCN(S(=O)(=O)c2ccc(Br)cc2)CC1`, the “inhibition” value is -2.22% (inactive).

As to `O=C(NCCc1ccc2c(c1)OCO2)C1CCN(S(=O)(=O)c2ccc(Cl)s2)CC1`, the “inhibition” value is 3.06% (inactive).

Take `O=C(NCc1cccc(F)c1)C1CCN(S(=O)(=O)c2ccc(Cl)s2)CC1`: the “inhibition” value was 11.8% (inactive).

With `O=C(NCc1cccc(F)c1)C1CCN(S(=O)(=O)c2ccc(Br)cc2)CC1`, the “inhibition” value is 5.49% (inactive).

Consider `O=C(NCc1ccccc1F)C1CCN(S(=O)(=O)c2cc(Br)c(Br)s2)CC1`, for which the “inhibition” value was 1.25% (inactive).

Turning to `O=C(NCc1ccc2c(c1)OCO2)C1CCN(S(=O)(=O)c2ccc(Br)s2)CC1`, the “inhibition” value is -8.16% (inactive).

`O=C(NCCc1ccc2c(c1)OCO2)C1CCN(S(=O)(=O)c2sccc2Br)CC1`: the “inhibition” value was 5.41% (inactive).

Regarding `O=C(NCc1ccccc1F)C1CCN(S(=O)(=O)c2ccc(Br)cc2)CC1`, the “inhibition” value is 1.27% (inactive).

Turning to `O=C(NCc1ccc(F)cc1)C1CCN(S(=O)(=O)c2ccc(Cl)s2)CC1`, the “inhibition” value was -10% (inactive).

For the compound `O=C(Nc1ccc2c(c1)OCO2)C1CCN(S(=O)(=O)c2sccc2Br)CC1`, the “inhibition” value is -1.28% (inactive).

Take `O=C(NCc1ccccc1F)C1CCN(S(=O)(=O)c2ccc(Cl)s2)CC1`: the “inhibition” value is 6.81% (inactive).

For `O=C(NCc1ccc(F)cc1)C1CCN(S(=O)(=O)c2ccc(Br)cc2)CC1`, the “inhibition” value was 14.5% (inactive).

As for `O=C(Nc1ccc2c(c1)OCO2)C1CCN(S(=O)(=O)c2cc(Br)c(Br)s2)CC1`, the “inhibition” value is -0.06% (inactive).

With `O=C(NCc1ccc2c(c1)OCO2)C1CCN(S(=O)(=O)c2sccc2Br)CC1`, the “inhibition” value is 4.54% (inactive).

With `O=C(NCc1cccc(F)c1)C1CCN(S(=O)(=O)c2ccc(Br)s2)CC1`, the “inhibition” value was 2.41% (inactive).

Consider `O=C(NCc1ccc(F)cc1)C1CCN(S(=O)(=O)c2cc(Br)c(Br)s2)CC1`, for which the “inhibition” value was 11.3% (inactive).

With `O=C(NCc1ccc2c(c1)OCO2)C1CCN(S(=O)(=O)c2ccc(Cl)s2)CC1`, the “inhibition” value was 10.5% (inactive).

With `O=C(NCc1ccc(F)cc1)C1CCN(S(=O)(=O)c2ccc(Br)s2)CC1`, the “inhibition” value was 2.15% (inactive).

In the case of `O=C(NCc1cccc(F)c1)C1CCN(S(=O)(=O)c2cc(Br)c(Br)s2)CC1`, the “inhibition” value was 2.39% (inactive).

Consider `O=C(NCc1ccc(F)cc1)C1CCN(S(=O)(=O)c2sccc2Br)CC1`, for which the “inhibition” value was 4.56% (inactive).

As for `O=C(NCc1ccccc1F)C1CCN(S(=O)(=O)c2sccc2Br)CC1`, the “inhibition” value was 1.26% (inactive).

For `O=C(NCCc1ccc2c(c1)OCO2)C1CCN(S(=O)(=O)c2ccc(Br)cc2)CC1`, the “inhibition” value was 0.75% (inactive).

Regarding `O=C(NCCc1ccc2c(c1)OCO2)C1CCN(S(=O)(=O)c2ccc(Br)s2)CC1`, the “inhibition” value was 6.12% (inactive).
